Converted amounts (≈) assume the structure as drawn. The source made the active and inactive calls. No cut-off for these calls is given here.

For orientation: EC50 means the concentration that produces a half-maximal response. As a reminder, the MIC is the least concentration at which growth counts as inhibited.

Experiment [1] concerns Radical scavenging activity. Put plainly: Antioxidant activity assessed as DPPH radical scavenging activity after 10 mins. The class given is functional. The method, boiled down:
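Methanolic sample solution added to DPPH solution (0.025 g/L in MeOH, prepared daily); vehicle alone in control tubes; absorbance read at 515 nm 10 min after start. α-Tocopherol positive control. Triplicate runs; EC50 calculated by Litchfield and Wilcoxon method.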
A general note: The DPPH test is a chemical assay of radical scavenging.

Experiment [2] has as its system Staphylococcus aureus. In words: Antibacterial activity against Staphylococcus aureus ATCC 6538 after 24 hrs by broth microdilution method. The class given is functional. The settings on record: ATCC 6538, 24 h. The method, boiled down: (§1)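 Broth microdilution in 96-well plates, in duplicate, following NCCLS (2001); ATCC Gram-positive and Gram-negative bacteria, a yeast and a mold. MIC taken as lowest concentration inhibiting microbial growth after 24 h.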

The test system of experiment [3] is Staphylococcus epidermidis. In words: Antibacterial activity against Staphylococcus epidermidis ATCC 12228 after 24 hrs by broth microdilution method. It counts as functional. The note with it: ATCC 12228, 24 h. The procedure, abridged: as §1
A general note: In broth dilution the organism is exposed to a series of concentrations in liquid medium.

Experiment [4] concerns Bacillus spizizenii. Put plainly: Antibacterial activity against Bacillus spizizenii ATCC 6633 after 24 hrs by broth microdilution method. The class given is functional. The settings on record: ATCC 6633, 24 h. The method, boiled down: as §1
Experiment [5] deals with Pseudomonas aeruginosa. Put plainly: Antibacterial activity against Pseudomonas aeruginosa ATCC 9027 after 24 hrs by broth microdilution method. It counts as functional. The method, boiled down:
as §1

The subject of experiment [6] is Escherichia coli. Put plainly: Antibacterial activity against Escherichia coli ATCC 8739 after 24 hrs by broth microdilution method. The class given is functional. The method, boiled down:
as §1

For experiment [7], the system named is Candida albicans. Put plainly: Antifungal activity against Candida albicans ATCC 10231 after 24 hrs by broth microdilution method. It counts as functional. The note with it: ATCC 10231, 24 h. The method, boiled down: as §1
Experiment [8] relates to Aspergillus niger. In words: Antifungal activity against Aspergillus niger ATCC 16404 after 24 hrs by broth microdilution method. It counts as functional. The settings on record: ATCC 16404, 24 h. The method, boiled down:
as §1

For experiment [9], the system named is Staphylococcus aureus. Put plainly: Antibacterial activity against Staphylococcus aureus ATCC 6538 after 48 hrs by broth microdilution method. The class given is functional. The note with it: ATCC 6538, 48 h. The procedure, abridged:
(§2)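 Broth microdilution in 96-well plates, in duplicate, per NCCLS (2001), ATCC strains. MBC taken as lowest concentration at which no microbial cell survived after 48 h incubation (bacteria) or 5 days (yeast and mold).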

Experiment [10] concerns Staphylococcus epidermidis. Put plainly: Antibacterial activity against Staphylococcus epidermidis ATCC 12228 after 48 hrs by broth microdilution method. The class given is functional. The note with it: ATCC 12228, 48 h. The procedure, abridged: as §2
The test system of experiment [11] is Bacillus spizizenii. In words: Antibacterial activity against Bacillus spizizenii ATCC 6633 after 48 hrs by broth microdilution method. The note with it: ATCC 6633, 48 h. The class given is functional. The procedure, abridged:
as §2

Experiment [12] concerns Pseudomonas aeruginosa. Put plainly: Antibacterial activity against Pseudomonas aeruginosa ATCC 9027 after 48 hrs by broth microdilution method. It counts as functional. The method, boiled down: as §2
In experiment [13] the test system is Escherichia coli. In words: Antibacterial activity against Escherichia coli ATCC 8739 after 48 hrs by broth microdilution method. The class given is functional, organism-based. The procedure, abridged: as §2
Experiment [14] deals with Candida albicans. Put plainly: Antifungal activity against Candida albicans ATCC 10231 after 5 days by broth microdilution method. It counts as functional. The procedure, abridged:
as §2

Experiment [15] concerns Aspergillus niger. In words: Antifungal activity against Aspergillus niger ATCC 16404 after 5 days by broth microdilution method. The class given is functional. The procedure, abridged:
as §2

As to `O=c1cc(-c2ccc(O)c(O)c2)oc2cc(O[C@@H]3O[C@H](CO)[C@@H](O)[C@H](O)[C@H]3O)ccc12`, the EC50 in experiment [1] stood at 28.4 µg/mL (≈ 0.0657 mM). Also, the MIC turned out to be 2000 µg/mL (≈ 4.63 mM) in the experiment with Staphylococcus aureus [2]; 500 µg/mL (≈ 1.16 mM) in experiment [3]; 1000 µg/mL (≈ 2.31 mM) with Bacillus spizizenii [4]; 4000 µg/mL (≈ 9.25 mM) in the experiment on Pseudomonas aeruginosa [5] (ATCC 9027, 24 h); 4000 µg/mL (≈ 9.25 mM) in the experiment on Candida albicans [7]; 1000 µg/mL (≈ 2.31 mM) in the experiment with Aspergillus niger [8]. In addition, the MIC result in the experiment with Escherichia coli [6] was “inactive”. Further, the values for the MBC (with Staphylococcus aureus [9]; in experiment [10]; in the experiment on Bacillus spizizenii [11]) were 4000 µg/mL (≈ 9.25 mM), 4000 µg/mL (≈ 9.25 mM) and 1000 µg/mL (≈ 2.31 mM), respectively. In addition, the MBC entry with Pseudomonas aeruginosa [12], in the experiment with Escherichia coli [13], in the experiment on Candida albicans [14] and in the experiment with Aspergillus niger [15] was “inactive” throughout.
As to `Cc1c(C)c2c(c(C)c1O)CC[C@@](C)(CCC[C@H](C)CCC[C@H](C)CCCC(C)C)O2` [ALPHA-TOCOPHEROL], the EC50 in experiment [1] is 10.1 µg/mL (≈ 0.0234 mM).
On to `O=C(CCc1ccc(O)cc1)c1ccc(O[C@@H]2O[C@H](CO)[C@@H](O)[C@H](O)[C@H]2O)cc1O` [CONFUSOSIDE], for which the EC50 in experiment [1] was over 1000 µg/mL. In addition, the MIC against Staphylococcus aureus [2] worked out at 4000 µg/mL (≈ 9.51 mM); in experiment [3], 1000 µg/mL (≈ 2.38 mM); in the experiment on Bacillus spizizenii [4] it was 120 µg/mL (≈ 0.285 mM); with Escherichia coli [6] (ATCC 8739, 24 h), 2000 µg/mL (≈ 4.76 mM); in the experiment with Candida albicans [7], 4000 µg/mL (≈ 9.51 mM); against Aspergillus niger [8], 120 µg/mL (≈ 0.285 mM). Moreover, the MIC result in the experiment with Pseudomonas aeruginosa [5] was “inactive”. Moreover, the MBC came out at 4000 µg/mL (≈ 9.51 mM) against Staphylococcus aureus [9], 2000 µg/mL (≈ 4.76 mM) in experiment [10] and 1000 µg/mL (≈ 2.38 mM) against Bacillus spizizenii [11]. Further, the MBC entry with Pseudomonas aeruginosa [12], in the experiment with Escherichia coli [13], in the experiment with Candida albicans [14] and in the experiment on Aspergillus niger [15] was “inactive” throughout.
In the case of `O=C(CCc1ccc(O)cc1)c1ccc(O)cc1O` [DAVIDIGENIN], the EC50 in experiment [1] was over 1000 µg/mL. Also, the minimal inhibitory concentration (MIC) amounted to 120 µg/mL (≈ 0.465 mM) against Staphylococcus aureus [2]; 250 µg/mL (≈ 0.968 mM) in experiment [3]; 120 µg/mL (≈ 0.465 mM) in the experiment with Bacillus spizizenii [4]; 2000 µg/mL (≈ 7.74 mM) in the experiment on Pseudomonas aeruginosa [5] (ATCC 9027, 24 h); 4000 µg/mL (≈ 15.5 mM) in the experiment with Escherichia coli [6] (ATCC 8739, 24 h); 1000 µg/mL (≈ 3.87 mM) in the experiment on Candida albicans [7]. This molecule displayed an MIC against Aspergillus niger [8] of 120 µg/mL (≈ 0.465 mM). Besides, the MBC is 500 µg/mL (≈ 1.94 mM) with Staphylococcus aureus [9]; 500 µg/mL (≈ 1.94 mM) in experiment [10]; 500 µg/mL (≈ 1.94 mM) in the experiment with Bacillus spizizenii [11]; 4000 µg/mL (≈ 15.5 mM) against Pseudomonas aeruginosa [12] (ATCC 9027, 48 h); 2000 µg/mL (≈ 7.74 mM) in the experiment with Candida albicans [14] (ATCC 10231, 120 h). In addition, the MBC entry in the experiment on Escherichia coli [13] and with Aspergillus niger [15] was “inactive” in each case.
Regarding `O=c1c(O[C@@H]2O[C@H](CO)[C@@H](O)[C@H](O)[C@H]2O)c(-c2ccc(O)c(O)c2)oc2cc(O)cc(O)c12` [ISOQUERCETIN], the EC50 in [1] is 20.4 µg/mL (≈ 0.0439 mM). Further, the MIC against Staphylococcus aureus [2] came out at 4000 µg/mL (≈ 8.61 mM); in [3], 1000 µg/mL (≈ 2.15 mM); in the experiment on Bacillus spizizenii [4], 1000 µg/mL (≈ 2.15 mM); against Candida albicans [7], 4000 µg/mL (≈ 8.61 mM); against Aspergillus niger [8], 2000 µg/mL (≈ 4.31 mM). Also, the MIC entry in the experiment on Pseudomonas aeruginosa [5] and in the experiment with Escherichia coli [6] was “inactive” throughout. Also, the MBC was 4000 µg/mL (≈ 8.61 mM) against Staphylococcus aureus [9]; 4000 µg/mL (≈ 8.61 mM) in [10]; 2000 µg/mL (≈ 4.31 mM) against Bacillus spizizenii [11]; 4000 µg/mL (≈ 8.61 mM) against Aspergillus niger [15] (ATCC 16404, 120 h). The MBC entry in the experiment with Pseudomonas aeruginosa [12], in the experiment with Escherichia coli [13] and in the experiment with Candida albicans [14] was “inactive” throughout.

Values taken from ChEMBL document CHEMBL1154892, “Saponins and polyphenols from Fadogia ancylantha (makoni tea)” (J Nat Prod, 2010).
